Activity calls are given as the source filed them. The calls are words filed in the database; no cut-off is given here.
What was measured:
AGS [1] = assay: Induction of apoptosis in human AGS cells assessed as necrotic cells at 6 uM after 36 hrs by Annexin-V-FITC/propidium iodide staining based flow cytometry (reference value: 1.01%); type: functional
[2] = molecular target: Serine/threonine-protein kinase B-raf (Homo sapiens) (UniProt P15056); assay: Inhibition of B-raf (unknown origin) at 30 uM relative to control
AGS [3] = assay: Induction of apoptosis in human AGS cells assessed as late apoptotic cells at 10 uM after 36 hrs by Annexin-V-FITC/propidium iodide staining based flow cytometry (reference value: 1.71%); type: functional
[4] = molecular target: Cyclin-dependent kinase 2/cyclin E1 (Homo sapiens) (UniProt P24864+P24941); assay: Inhibition of CDK2/cyclin E (unknown origin) at 30 uM relative to control; type: protein-complex assay
AGS [5] = assay: Induction of apoptosis in human AGS cells assessed as live cells at 8 uM after 36 hrs by Annexin-V-FITC/propidium iodide staining based flow cytometry (reference value: 92.84%); type: functional
[6] = Antiproliferative activity against HUVEC after 48 hrs by CCK8 assay; type: cell-based; settings: human, read-out: LC50
AGS [7] = assay: Induction of apoptosis in human AGS cells assessed as early apoptotic cells at 10 uM after 36 hrs by Annexin-V-FITC/propidium iodide staining based flow cytometry (reference value: 4.44%); type: functional
[8] = molecular target: Serine/threonine-protein kinase Chk1 (Homo sapiens) (UniProt O14757); assay: Inhibition of CHK1 (unknown origin) at 30 uM relative to control
[9] = Antiproliferative activity against human LO2 cells after 48 hrs by CCK8 assay; type: cell-based, L02; settings: read-out: LC50
AGS [10] = assay: Induction of apoptosis in human AGS cells assessed as late apoptotic cells at 8 uM after 36 hrs by Annexin-V-FITC/propidium iodide staining based flow cytometry (reference value: 1.71%); type: functional
[11] = molecular target: RAC-alpha serine/threonine-protein kinase (Homo sapiens) (UniProt P31749); assay: Inhibition of AKT (unknown origin) at 30 uM relative to control
[12] = molecular target: Serine/threonine-protein kinase PLK1 (Homo sapiens) (UniProt P53350); assay: Inhibition of PLK (unknown origin) at 30 uM relative to control
AGS [13] = assay: Induction of apoptosis in human AGS cells after 36 hrs by Annexin-V-FITC/propidium iodide staining based flow cytometry; type: functional, cell-based
AGS [14] = assay: Induction of apoptosis in human AGS cells assessed as late apoptotic cells at 4 uM after 36 hrs by Annexin-V-FITC/propidium iodide staining based flow cytometry (reference value: 1.71%); type: functional
[15] = molecular target: T1, NEDD8 activating enzyme (Homo sapiens) (UniProt Q8TBC4+Q13564); assay: Inhibition of NAE-mediated CRL neddylation in human AGS cells assessed as increase in CDT1 level up to 10 uM after 24 hrs by Western blot analysis; type: cell-based
How it was run: (§1)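 AGS cells given 2, 4, 6, 8 or 10 μM compound or 0.1% DMSO for 24 h, washed in ice-cold PBS and lysed in RIPA on ice. Equal protein loads run by SDS-PAGE: non-reducing for NEDD8/SUMO/Ub conjugates, reducing for p27, NRF2, CDT1 and cleaved caspase-3. Blotted to PVDF with primary antibody overnight at 4 °C and HRP secondary, ECL detection, densitometry. Three repeats.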

AGS [16] = assay: Synergistic antiproliferative activity against human AGS cells assessed as combination index constant at 1 uM after 48 hrs in presence of 7.5 nM BTZ by CCK8 assay; type: functional
How it was run: (§2)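 AGS cells at 6×10^3/well attached for 12 h, then exposed for 48 h to compound, bortezomib, or both at set concentrations. CCK-8 added for 4 h, then OD read at 450 nm. Inhibition rates E used for q = E(combo)/(E1+E2−E1×E2). Triplicate experiments.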

AGS [17] = assay: Synergistic antiproliferative activity against human AGS cells assessed as combination index constant at 1.5 uM after 48 hrs in presence of 5 nM BTZ by CCK8 assay; type: functional; how it was run: as §2
[18] = molecular target: Aurora kinase A (Homo sapiens) (UniProt O14965); assay: Inhibition of AurA (unknown origin) at 30 uM relative to control
AGS [19] = assay: Induction of apoptosis in human AGS cells assessed as increase in cleaved caspase-3 level up to 10 uM after 24 hrs by Western blot analysis; type: functional, cell-based; how it was run: as §1
[20] = molecular target: Tyrosine-protein kinase Lck (Homo sapiens) (UniProt P06239); assay: Inhibition of LCK (unknown origin) at 30 uM relative to control
AGS [21] = assay: Induction of apoptosis in human AGS cells assessed as live cells at 6 uM after 36 hrs by Annexin-V-FITC/propidium iodide staining based flow cytometry (reference value: 92.84%); type: functional
AGS [22] = assay: Induction of apoptosis in human AGS cells assessed as late apoptotic cells at 6 uM after 36 hrs by Annexin-V-FITC/propidium iodide staining based flow cytometry (reference value: 1.71%); type: functional
[23] = molecular target: SUMO-activating enzyme (Homo sapiens) (UniProt Q9UBE0+Q9UBT2); assay: Inhibition of SAE in human AGS cells assessed as reduction in […]-SUMO conjugation level at 2 to 10 uM after 24 hrs by Western blot analysis; type: cell-based; how it was run: as §1
AGS [24] = assay: Cell cycle arrest in human AGS cells assessed as accumulation at sub-G1 phase at 4 uM after 24 hrs by propidium iodide staining based flow cytometry; type: functional
How it was run: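 AGS cells seeded at 1 × 10^5/well and attached 24 h at 37 °C, 5% CO2. Exposed to 4 μM compound for varying times, then fixed in 70% ethanol at −20 °C overnight. Stained with PI/RNase buffer 15–20 min in the dark; 20000 cells per sample read by flow cytometry (488 nm excitation, FL-3 630 nm). Three repeats.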

[25] = Selectivity index, ratio of IC50 for HEK293T cells to IC50 for human AGS cells; type: toxicity; settings: HEK293T cells versus AGS cells, read-out: Ratio IC50
[26] = molecular target: Serine/threonine-protein kinase Chk2 (Homo sapiens) (UniProt O96017); assay: Inhibition of CHK2 (unknown origin) at 30 uM relative to control
[27] = molecular target: T1, NEDD8 activating enzyme (Homo sapiens); assay: Inhibition of NAE in human AGS cells assessed as reduction in Cullins-NEDD8 conjugation level after 24 hrs by Western blot analysis; type: cell-based; how it was run: as §1
[28] = molecular target: T1, NEDD8 activating enzyme (Homo sapiens); assay: Inhibition of NAE in human AGS cells assessed as reduction in Uba3-NEDD8 conjugation level after 24 hrs by Western blot analysis; type: cell-based; how it was run: as §1
SK-OV-3 = assay: Antiproliferative activity against human SKOV3 cells after 48 hrs by CCK8 assay; type: functional, cell-based; settings: SK-OV-3, 48 h
How it was run: (§3)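 Cells seeded at 6 × 10^3 cells/well and left 12 h at 37 °C, 5% CO2. Medium then replaced with serial compound dilutions, bortezomib as positive control. After 48 h, CCK-8 added for 4 h and absorbance read at 450 nm. Three repeats; IC50 from normalized nonlinear regression of inhibition curves.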

[29] = molecular target: cAMP-dependent protein kinase catalytic subunit alpha (Homo sapiens) (UniProt P17612); assay: Inhibition of PKAalpha (unknown origin) at 30 uM relative to control
AGS [30] = assay: Antiproliferative activity against human AGS cells after 48 hrs by CCK8 assay; type: functional, cell-based; how it was run: as §3

Chain of Serine/threonine-protein kinase Chk1 (Homo sapiens) (O14757 whole entry): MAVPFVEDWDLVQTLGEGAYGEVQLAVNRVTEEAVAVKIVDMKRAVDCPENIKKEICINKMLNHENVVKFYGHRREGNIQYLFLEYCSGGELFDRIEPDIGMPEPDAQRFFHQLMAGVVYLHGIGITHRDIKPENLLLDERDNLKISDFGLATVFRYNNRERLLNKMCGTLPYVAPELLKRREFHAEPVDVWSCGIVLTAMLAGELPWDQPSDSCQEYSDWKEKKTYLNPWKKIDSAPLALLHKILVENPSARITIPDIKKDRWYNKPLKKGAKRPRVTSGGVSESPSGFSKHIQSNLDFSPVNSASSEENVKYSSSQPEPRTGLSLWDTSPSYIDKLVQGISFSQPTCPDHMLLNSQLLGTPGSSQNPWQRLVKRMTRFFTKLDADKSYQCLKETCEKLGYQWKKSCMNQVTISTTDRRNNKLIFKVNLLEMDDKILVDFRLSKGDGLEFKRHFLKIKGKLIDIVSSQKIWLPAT
Chain of Aurora kinase A (Homo sapiens) (O14965 whole entry): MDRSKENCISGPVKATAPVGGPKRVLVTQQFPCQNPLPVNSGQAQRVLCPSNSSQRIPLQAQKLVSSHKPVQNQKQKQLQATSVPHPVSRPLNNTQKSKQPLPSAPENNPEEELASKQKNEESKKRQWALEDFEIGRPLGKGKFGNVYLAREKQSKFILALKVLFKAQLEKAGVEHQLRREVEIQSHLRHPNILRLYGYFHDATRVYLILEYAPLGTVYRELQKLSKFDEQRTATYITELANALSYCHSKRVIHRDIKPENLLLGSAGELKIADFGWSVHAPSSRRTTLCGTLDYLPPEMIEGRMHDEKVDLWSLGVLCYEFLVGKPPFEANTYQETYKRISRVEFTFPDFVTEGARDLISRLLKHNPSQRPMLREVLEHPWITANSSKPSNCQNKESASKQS
Chain of Serine/threonine-protein kinase Chk2 (Homo sapiens) (O96017 whole entry): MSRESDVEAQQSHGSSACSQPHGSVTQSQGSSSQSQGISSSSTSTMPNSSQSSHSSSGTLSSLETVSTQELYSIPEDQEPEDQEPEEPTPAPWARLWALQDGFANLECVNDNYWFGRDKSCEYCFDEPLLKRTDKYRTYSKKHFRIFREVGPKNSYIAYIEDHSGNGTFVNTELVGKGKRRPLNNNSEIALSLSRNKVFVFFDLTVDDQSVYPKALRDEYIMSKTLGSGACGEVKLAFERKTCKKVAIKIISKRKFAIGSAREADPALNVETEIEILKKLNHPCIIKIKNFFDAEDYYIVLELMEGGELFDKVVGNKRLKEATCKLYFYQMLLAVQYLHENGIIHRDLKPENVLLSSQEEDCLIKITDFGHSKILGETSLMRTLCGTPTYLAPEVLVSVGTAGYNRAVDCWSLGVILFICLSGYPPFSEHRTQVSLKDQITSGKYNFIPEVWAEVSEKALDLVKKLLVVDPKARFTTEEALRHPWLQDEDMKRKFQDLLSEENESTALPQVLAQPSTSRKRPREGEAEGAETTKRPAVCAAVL
Chain of RAC-alpha serine/threonine-protein kinase (Homo sapiens) (P31749 whole entry): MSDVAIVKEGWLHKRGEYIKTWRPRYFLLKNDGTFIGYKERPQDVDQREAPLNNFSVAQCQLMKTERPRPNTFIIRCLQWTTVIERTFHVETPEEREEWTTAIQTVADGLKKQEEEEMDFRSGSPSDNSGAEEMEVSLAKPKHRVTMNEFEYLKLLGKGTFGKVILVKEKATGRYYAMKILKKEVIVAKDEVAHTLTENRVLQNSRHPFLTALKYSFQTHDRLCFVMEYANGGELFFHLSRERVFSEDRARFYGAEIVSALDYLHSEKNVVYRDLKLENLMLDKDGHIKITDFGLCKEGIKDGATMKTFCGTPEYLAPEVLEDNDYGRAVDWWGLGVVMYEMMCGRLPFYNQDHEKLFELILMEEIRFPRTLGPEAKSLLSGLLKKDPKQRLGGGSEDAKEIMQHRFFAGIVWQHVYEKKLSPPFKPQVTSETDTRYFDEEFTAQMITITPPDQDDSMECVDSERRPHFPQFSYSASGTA
Chain of Serine/threonine-protein kinase B-raf (Homo sapiens) (P15056 whole entry): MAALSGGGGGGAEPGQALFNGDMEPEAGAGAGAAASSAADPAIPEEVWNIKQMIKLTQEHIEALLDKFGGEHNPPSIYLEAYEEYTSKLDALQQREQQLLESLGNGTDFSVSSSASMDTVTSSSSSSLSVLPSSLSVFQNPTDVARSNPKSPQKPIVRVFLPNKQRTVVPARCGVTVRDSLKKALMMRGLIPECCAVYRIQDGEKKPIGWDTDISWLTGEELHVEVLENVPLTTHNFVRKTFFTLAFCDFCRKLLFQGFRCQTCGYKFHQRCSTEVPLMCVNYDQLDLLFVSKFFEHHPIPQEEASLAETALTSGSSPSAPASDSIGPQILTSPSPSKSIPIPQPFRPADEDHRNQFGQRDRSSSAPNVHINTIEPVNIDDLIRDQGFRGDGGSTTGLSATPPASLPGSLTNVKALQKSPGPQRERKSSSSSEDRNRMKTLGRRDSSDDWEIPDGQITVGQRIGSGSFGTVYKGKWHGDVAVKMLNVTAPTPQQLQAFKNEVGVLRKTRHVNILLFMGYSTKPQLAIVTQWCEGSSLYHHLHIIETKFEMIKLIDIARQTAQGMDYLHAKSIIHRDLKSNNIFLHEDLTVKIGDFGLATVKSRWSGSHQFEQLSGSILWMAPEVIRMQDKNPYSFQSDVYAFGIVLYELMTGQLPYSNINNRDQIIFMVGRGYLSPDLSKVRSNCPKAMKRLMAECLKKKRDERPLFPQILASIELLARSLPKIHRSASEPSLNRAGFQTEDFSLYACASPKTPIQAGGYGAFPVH
Chain of Serine/threonine-protein kinase PLK1 (Homo sapiens) (P53350 whole entry): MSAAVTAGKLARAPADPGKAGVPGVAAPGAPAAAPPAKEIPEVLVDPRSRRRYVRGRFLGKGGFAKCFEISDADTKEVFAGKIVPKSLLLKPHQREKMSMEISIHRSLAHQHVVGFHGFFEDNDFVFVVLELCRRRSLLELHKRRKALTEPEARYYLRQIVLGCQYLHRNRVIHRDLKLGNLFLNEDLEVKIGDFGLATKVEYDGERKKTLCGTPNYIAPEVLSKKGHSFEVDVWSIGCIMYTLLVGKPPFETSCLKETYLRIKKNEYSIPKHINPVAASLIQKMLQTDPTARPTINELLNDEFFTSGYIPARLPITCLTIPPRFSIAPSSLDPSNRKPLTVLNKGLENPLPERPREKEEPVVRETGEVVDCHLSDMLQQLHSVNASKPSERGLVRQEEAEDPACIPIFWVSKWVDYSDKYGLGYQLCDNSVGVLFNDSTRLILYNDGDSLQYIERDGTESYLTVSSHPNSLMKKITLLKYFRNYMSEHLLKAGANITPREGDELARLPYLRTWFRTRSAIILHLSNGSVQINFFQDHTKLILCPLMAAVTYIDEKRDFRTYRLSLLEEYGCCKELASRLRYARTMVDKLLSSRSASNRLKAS
Chain of Tyrosine-protein kinase Lck (Homo sapiens) (P06239 2-509 limits assumed): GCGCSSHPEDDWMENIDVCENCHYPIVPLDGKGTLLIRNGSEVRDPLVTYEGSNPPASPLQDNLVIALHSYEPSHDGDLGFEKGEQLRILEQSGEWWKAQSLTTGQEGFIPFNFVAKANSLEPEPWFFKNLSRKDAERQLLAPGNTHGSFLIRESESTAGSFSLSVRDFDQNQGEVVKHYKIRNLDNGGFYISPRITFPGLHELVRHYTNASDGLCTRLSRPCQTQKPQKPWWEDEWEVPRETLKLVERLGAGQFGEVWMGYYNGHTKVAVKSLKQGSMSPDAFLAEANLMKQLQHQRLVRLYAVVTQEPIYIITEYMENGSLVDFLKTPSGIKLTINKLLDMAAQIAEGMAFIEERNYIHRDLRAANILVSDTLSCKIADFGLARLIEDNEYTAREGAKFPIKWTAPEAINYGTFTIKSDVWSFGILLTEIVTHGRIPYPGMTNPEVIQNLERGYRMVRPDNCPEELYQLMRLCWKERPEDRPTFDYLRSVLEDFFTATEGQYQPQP

O=c1cc(-c2ccc(-c3ccccc3)cc2)c2ccc(N3CCC(NCCc4ccccc4)CC3)cc2o1
Activity (AGS [1]): 3.33%
inhibition [2]: 1.75%
Activity (AGS [3]): 44.73%
inhibition [4]: 4.57%
Activity (AGS [5]): 9.88%
CC50 at 48 h [6]: 10.7 µM
Activity (AGS [7]): 38.71%
inhibition [8]: 1.01%
CC50 at 48 h [9]: 13.5 µM
Activity (AGS [10]): 35.01%
inhibition [11]: 9.87%
inhibition [12]: 5.58%
Activity (AGS [13]): Dose-dependent effect
Activity (AGS [14]): 10.51%
inhibition [15]: Active
CI (AGS [16]): 1.13
CI (AGS [17]): 1.15
inhibition [18]: 6.03%
Activity (AGS [19]): Active
inhibition [20]: -2.51%
Activity (AGS [21]): 14.99%
Activity (AGS [22]): 35.77%
inhibition [23]: inactive
Activity (AGS [24]): Active
selectivity ratio [25]: 14 to 18
inhibition [26]: 9.44%
inhibition [27]: Dose-dependent effect
inhibition [28]: Dose-dependent effect
IC50 (SK-OV-3): 3.29 µM
inhibition [29]: 5.17%
IC50 (AGS [30]): 0.76 µM
